{"source": "ChEMBL document CHEMBL4017520", "about": "“Discovery, Structure-Activity Relationship, and Antiparkinsonian Effect of a Potent and Brain-Penetrant Chemical Series of Positive Allosteric Modulators of Metabotropic Glutamate Receptor 4” (J Med Chem, 2017)", "key": {"[1]": {"target": "Amine oxidase [flavin-containing] A (Homo sapiens, UniProt P21397)", "sequence (P21397 whole entry)": "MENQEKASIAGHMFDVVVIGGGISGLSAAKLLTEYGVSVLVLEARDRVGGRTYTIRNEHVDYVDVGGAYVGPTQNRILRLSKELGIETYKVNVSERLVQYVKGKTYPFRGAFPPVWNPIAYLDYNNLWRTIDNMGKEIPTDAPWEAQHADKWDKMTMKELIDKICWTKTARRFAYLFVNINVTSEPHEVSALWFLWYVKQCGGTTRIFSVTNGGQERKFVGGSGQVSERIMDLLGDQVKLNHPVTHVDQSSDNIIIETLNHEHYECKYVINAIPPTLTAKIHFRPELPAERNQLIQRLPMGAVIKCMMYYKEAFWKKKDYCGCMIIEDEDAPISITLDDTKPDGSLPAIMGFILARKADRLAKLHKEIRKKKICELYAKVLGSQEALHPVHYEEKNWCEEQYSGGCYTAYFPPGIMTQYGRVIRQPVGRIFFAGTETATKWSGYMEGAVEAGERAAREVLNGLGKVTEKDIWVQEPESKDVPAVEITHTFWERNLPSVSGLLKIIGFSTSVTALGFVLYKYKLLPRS", "test": "Activity at MAO-A (unknown origin) up to 10 uM", "assay_type": "ADME"}, "[2]": {"test": "Ratio of drug level in Sprague-Dawley rat brain to plasma at 10 mg/kg, ip after 30 mins post dose administered as single dose by LC-MS/MS analysis", "assay_type": "ADME, organism-based", "conditions": "read-out: BPR", "method_in_brief": "(§1)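 Single dose ip (10 or 30 mg/kg, rat) or oral (10 mg/kg, rat or mouse); plasma Cmax, Tmax, half-life, AUC0−inf derived; brain concentration and brain/plasma ratio at 30 min postdose. Mean of 3 rats or 2 mice.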"}, "[3]": {"test": "Ratio of drug uptake in Sprague-Dawley rat brain at 30 mg/kg, ip to EC50 for rat mGlu4 receptor expressed in HEK293 cells", "method_in_brief": "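Rats received a single ip or oral dose. Brain concentration was measured 30 min postdose, mean of 3 rats, and divided by the EC50 measured in cell lines overexpressing rat mGluR4.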"}, "[4]": {"test": "Tmax in Sprague-Dawley rat plasma at 10 mg/kg, po administered as single dose by LC-MS/MS analysis", "assay_type": "ADME, organism-based", "method_in_brief": "(§2)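 Single-dose plasma PK after ip (10 or 30 mg/kg) or oral (10 mg/kg) dosing in rats, and oral 10 mg/kg dosing in mice. […] Values are mean ±SEM of 3 rats or 2 mice.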"}, "[5]": {"test": "AUC (0 to infinity) in Sprague-Dawley rat plasma at 10 mg/kg, ip administered as single dose by LC-MS/MS analysis", "assay_type": "ADME, organism-based", "design": "dose 10 mg/kg, time infinity, route intraperitoneal", "method_in_brief": "(§3)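 Rats dosed ip at 10 or 30 mg/kg. Plasma Cmax, Tmax, half-life and AUC0–inf were determined. Brain concentration was measured 30 min postdose, and brain/plasma ratio was taken at 30 min. Values are the mean (±SEM) of 3 rats.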"}, "[6]": {"test": "Ratio of drug uptake in Sprague-Dawley rat brain to plasma at 30 mg/kg, ip after 30 to 60 mins", "assay_type": "ADME, organism-based", "conditions": "read-out: BPR", "method_in_brief": "(§4)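 Rats dosed 30 mg/kg ip; plasma sampled over time, brain measured at 30 and 60 min; brain/plasma ratio averaged over 30 and 60 min.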"}, "[7]": {"test": "Plasma concentration in Sprague-Dawley rat at 30 mg/kg, ip after 120 mins", "assay_type": "ADME, organism-based", "method_in_brief": "as §4"}, "[8]": {"test": "Cmax in Sprague-Dawley rat at 1 mg/kg, iv administered as single dose by LC-MS/MS analysis", "assay_type": "ADME, organism-based", "design": "dose 1 mg/kg, route intravenous", "conditions": "in vivo"}, "[9]": {"test": "Drug uptake in Sprague-Dawley rat brain at 30 mg/kg, ip after 60 mins", "assay_type": "ADME, organism-based", "conditions": "read-out: Drug uptake"}, "[10]": {"test": "Cmax in Sprague-Dawley rat plasma at 10 mg/kg, po administered as single dose by LC-MS/MS analysis", "assay_type": "ADME, organism-based", "design": "dose 10 mg/kg, route oral", "method_in_brief": "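Rats given a single oral dose of 10 mg/kg. The first plasma sample was taken at 15 min, and sampling continued to 24 h postdose. Brain was sampled at 30 min. Values are the mean (±SEM) of 3 rats.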"}, "[11]": {"system": "Brain", "test": "Fraction unbound in Sprague-Dawley rat brain at 30 mg/kg, ip after 240 mins", "assay_type": "ADME, organism-based", "conditions": "in vivo, 4 h"}, "[12]": {"test": "Tmax in Sprague-Dawley rat plasma at 30 mg/kg, ip administered as single dose by LC-MS/MS analysis", "assay_type": "ADME, organism-based", "method_in_brief": "as §2"}, "[13]": {"target": "Amine oxidase [flavin-containing] B (Homo sapiens, UniProt P27338)", "sequence (P27338 whole entry)": "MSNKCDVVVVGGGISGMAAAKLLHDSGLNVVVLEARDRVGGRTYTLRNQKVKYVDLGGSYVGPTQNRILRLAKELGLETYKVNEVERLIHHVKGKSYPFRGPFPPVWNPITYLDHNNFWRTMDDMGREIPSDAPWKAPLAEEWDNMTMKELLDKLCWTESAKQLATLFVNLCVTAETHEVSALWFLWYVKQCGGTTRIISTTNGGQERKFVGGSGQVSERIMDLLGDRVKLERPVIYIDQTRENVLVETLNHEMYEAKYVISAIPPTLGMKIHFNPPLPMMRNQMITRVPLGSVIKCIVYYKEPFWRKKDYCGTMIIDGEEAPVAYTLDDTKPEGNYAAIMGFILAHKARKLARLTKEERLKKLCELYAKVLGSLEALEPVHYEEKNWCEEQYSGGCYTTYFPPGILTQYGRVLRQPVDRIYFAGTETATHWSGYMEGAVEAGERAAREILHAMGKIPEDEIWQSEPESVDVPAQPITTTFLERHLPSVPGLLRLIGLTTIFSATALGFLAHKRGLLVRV", "test": "Activity at MAO-B (unknown origin) up to 10 uM", "assay_type": "ADME"}, "[14]": {"test": "Drug uptake in Sprague-Dawley rat brain at 30 mg/kg, ip after 30 mins post dose administered as single dose by LC-MS/MS analysis", "assay_type": "ADME, organism-based", "conditions": "read-out: Drug uptake", "method_in_brief": "as §3"}, "[15]": {"test": "Half life in Sprague-Dawley rat at 1 mg/kg, iv administered as single dose by LC-MS/MS analysis", "assay_type": "ADME, organism-based", "conditions": "in vivo", "method_in_brief": "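Single iv dose, 1 mg/kg in rat or 2 mg/kg in mouse; plasma PK parameters derived; brain/plasma ratio taken at 1 h postdose (rat) or 30 min postdose (mouse). Mean of 3 rats; 2 mice for mouse Cmax and brain/plasma.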"}, "[16]": {"test": "Cmax in C57BL/6 mouse at 2 mg/kg, iv administered as single dose by LC-MS/MS analysis", "assay_type": "ADME, organism-based", "design": "dose 2 mg/kg, route intravenous", "conditions": "in vivo"}, "[17]": {"test": "Half life in Sprague-Dawley rat plasma at 10 mg/kg, ip administered as single dose by LC-MS/MS analysis", "assay_type": "ADME, organism-based", "method_in_brief": "as §1"}, "[18]": {"test": "Plasma concentration in Sprague-Dawley rat at 30 mg/kg, ip after 60 mins", "assay_type": "ADME, organism-based", "method_in_brief": "as §4"}, "[19]": {"target": "Mitogen-activated protein kinase kinase kinase 7 (Homo sapiens) (UniProt O43318)", "sequence (O43318 whole entry)": "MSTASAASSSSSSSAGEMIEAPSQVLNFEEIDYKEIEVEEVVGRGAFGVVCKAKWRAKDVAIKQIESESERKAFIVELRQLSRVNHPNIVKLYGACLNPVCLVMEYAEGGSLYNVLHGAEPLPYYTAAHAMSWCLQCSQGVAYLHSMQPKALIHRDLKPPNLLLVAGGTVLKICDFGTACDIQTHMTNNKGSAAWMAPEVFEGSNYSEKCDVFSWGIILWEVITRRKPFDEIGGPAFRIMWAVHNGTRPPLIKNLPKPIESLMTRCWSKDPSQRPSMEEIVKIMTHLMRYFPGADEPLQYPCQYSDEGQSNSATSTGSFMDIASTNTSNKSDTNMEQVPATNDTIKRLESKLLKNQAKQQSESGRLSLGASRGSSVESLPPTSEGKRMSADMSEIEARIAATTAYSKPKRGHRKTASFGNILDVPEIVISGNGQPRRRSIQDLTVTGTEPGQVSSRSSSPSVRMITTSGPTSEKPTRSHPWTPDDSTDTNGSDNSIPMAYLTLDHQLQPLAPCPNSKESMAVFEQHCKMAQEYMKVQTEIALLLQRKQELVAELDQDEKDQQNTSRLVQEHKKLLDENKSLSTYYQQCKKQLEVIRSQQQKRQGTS", "test": "Inhibition of TAK1 (unknown origin) at 10 uM"}, "[20]": {"species_on_record": "Rattus norvegicus", "test": "Activity at NMDA glutamate receptor in rat cerebral cortex at 10 uM", "method_in_brief": "(§5)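 Inhibition of orthosteric ligand binding to NMDA, AMPA and kainate receptors on rat cerebral cortex membranes, tested up to 10 μM.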"}, "[21]": {"target": "Metabotropic glutamate receptor 1 (Homo sapiens) (UniProt Q13255)", "sequence (Q13255 19-1194 limits assumed)": "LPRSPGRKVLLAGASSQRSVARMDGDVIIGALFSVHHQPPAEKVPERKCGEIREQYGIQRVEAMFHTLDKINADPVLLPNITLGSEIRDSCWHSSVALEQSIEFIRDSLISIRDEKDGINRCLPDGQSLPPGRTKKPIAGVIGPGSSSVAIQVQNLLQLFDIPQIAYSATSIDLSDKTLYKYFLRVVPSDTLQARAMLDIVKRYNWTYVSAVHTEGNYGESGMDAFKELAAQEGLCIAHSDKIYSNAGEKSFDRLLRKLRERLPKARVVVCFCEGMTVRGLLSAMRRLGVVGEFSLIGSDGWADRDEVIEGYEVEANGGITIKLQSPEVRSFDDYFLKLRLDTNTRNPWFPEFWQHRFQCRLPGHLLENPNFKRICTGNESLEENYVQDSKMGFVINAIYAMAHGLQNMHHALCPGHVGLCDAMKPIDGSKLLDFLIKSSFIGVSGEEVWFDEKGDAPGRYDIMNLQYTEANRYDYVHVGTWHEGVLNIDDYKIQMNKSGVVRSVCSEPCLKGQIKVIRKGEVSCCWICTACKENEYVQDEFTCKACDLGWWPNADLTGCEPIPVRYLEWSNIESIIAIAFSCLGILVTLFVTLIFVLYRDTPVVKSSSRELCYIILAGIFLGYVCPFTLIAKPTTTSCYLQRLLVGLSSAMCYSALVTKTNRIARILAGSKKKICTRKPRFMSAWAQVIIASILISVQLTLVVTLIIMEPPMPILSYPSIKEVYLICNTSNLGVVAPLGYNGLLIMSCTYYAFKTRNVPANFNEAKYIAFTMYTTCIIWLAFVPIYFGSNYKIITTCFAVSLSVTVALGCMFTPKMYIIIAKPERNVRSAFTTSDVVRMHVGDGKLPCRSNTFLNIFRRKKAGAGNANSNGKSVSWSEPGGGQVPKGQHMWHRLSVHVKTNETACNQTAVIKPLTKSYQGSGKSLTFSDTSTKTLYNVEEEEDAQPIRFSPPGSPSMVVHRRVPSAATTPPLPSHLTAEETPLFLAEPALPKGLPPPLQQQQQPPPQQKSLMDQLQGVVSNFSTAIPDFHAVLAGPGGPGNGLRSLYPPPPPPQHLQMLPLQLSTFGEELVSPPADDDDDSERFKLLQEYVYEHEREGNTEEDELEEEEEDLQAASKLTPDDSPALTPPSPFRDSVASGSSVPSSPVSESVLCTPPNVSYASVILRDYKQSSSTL", "test": "Activity at human mGlu1 receptor expressed in HEK293 cells co-expressing Gi/Gq assessed as effect on EC20/EC80 glutamate-induced intracellular calcium level up to 10 uM preincubated for 10 mins followed by glutamate addition measured for 3 mins by Fluo4-AM dye based fluorescence assay", "assay_type": "functional, cell-based", "method_in_brief": "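HEK-293 cells were electroporated with the human mGluR plus a promiscuous or chimeric G protein and cultured 24 h, then serum-starved 3 h. Cells were loaded 1.5 h with 1 μM Fluo4-AM in HBSS/HEPES buffer with probenecid and 0.1% BSA. Compound was added for 10 min, then glutamate at EC20 (PAM) or EC80 (NAM), and fluorescence (ex 485/em 525) was read for 3 min.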"}, "[22]": {"system": "Rattus norvegicus", "test": "Protection against 6-OHDA induced parkinsonian motor deficit in Sprague-Dawley rat assessed as increase in slow activity at 30 mg/kg, ip after 28 days post surgery", "assay_type": "functional, organism-based", "method_in_brief": "(§6)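 Adult male Sprague−Dawley rats with bilateral 6-OHDA striatal lesions given compound 30 mg/kg ip or vehicle at T0; spontaneous locomotor activity (active time, slow activity, rearing) counted in 5-min bins versus pre-surgery vehicle; n = 10.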"}, "[23]": {"species_on_record": "Homo sapiens", "test": "Selectivity ratio of compound effect for positive allosteric modulation of recombinant human mGlu4 receptor to compound effect for activity at human mGlu6 receptor"}, "[24]": {"target": "Glycogen synthase kinase-3 beta (Homo sapiens) (UniProt P49841)", "sequence (P49841 whole entry, looked up)": "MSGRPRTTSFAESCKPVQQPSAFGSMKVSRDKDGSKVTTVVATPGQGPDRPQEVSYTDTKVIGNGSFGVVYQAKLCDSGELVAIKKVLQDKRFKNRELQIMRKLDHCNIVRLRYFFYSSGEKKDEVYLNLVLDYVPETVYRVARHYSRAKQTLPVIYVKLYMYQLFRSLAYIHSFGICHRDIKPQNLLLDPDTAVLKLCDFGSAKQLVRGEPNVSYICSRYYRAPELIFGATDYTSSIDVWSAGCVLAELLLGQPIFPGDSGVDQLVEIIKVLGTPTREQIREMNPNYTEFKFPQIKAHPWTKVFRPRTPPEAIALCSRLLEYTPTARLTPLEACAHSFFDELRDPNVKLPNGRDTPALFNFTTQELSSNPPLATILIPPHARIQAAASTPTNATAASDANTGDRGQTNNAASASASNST", "test": "Inhibition of GSK3beta (unknown origin) at 10 uM"}, "[25]": {"target": "Metabotropic glutamate receptor 5 (Homo sapiens) (UniProt P41594)", "sequence (P41594 21-1212 limits assumed)": "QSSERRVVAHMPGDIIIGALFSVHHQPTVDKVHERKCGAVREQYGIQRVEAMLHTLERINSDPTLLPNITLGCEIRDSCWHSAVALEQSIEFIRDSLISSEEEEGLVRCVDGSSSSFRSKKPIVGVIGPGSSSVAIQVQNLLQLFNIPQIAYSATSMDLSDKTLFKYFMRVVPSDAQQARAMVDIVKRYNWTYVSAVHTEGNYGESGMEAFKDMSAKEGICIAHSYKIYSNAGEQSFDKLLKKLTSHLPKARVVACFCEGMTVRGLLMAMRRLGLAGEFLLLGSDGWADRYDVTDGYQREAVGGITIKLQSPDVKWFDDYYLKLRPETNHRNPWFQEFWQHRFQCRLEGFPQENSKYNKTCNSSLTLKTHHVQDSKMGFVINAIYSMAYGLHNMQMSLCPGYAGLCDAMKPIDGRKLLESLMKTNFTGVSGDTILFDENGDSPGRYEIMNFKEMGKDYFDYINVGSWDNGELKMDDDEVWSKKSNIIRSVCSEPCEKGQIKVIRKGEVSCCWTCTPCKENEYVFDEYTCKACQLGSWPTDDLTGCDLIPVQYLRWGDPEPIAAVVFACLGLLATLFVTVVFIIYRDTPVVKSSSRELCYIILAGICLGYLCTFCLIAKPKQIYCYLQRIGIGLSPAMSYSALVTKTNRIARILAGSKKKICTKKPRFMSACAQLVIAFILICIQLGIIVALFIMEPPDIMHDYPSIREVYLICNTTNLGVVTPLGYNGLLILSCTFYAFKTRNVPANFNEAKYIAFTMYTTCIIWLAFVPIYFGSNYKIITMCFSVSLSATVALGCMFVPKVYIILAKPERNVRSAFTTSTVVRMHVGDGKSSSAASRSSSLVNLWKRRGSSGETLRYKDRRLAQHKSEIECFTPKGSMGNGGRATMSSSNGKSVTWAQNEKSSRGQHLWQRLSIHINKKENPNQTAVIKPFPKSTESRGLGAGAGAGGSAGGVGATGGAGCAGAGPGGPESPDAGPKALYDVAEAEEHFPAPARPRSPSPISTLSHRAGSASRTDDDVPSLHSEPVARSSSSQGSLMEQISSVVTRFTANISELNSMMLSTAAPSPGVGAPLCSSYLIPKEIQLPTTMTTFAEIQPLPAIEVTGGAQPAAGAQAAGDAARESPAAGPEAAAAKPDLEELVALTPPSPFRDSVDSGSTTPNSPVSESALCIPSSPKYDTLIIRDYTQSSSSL", "test": "Activity at human mGlu5 receptor expressed in HEK293 cells co-expressing Gi/Gq assessed as effect on intracellular calcium level up to 10 uM after 10 mins by Fluo4-AM dye based fluorescence assay", "assay_type": "functional, cell-based", "method_in_brief": "(§7)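 HEK-293 cells transiently expressing the human mGluR with a promiscuous or chimeric G protein were serum-starved 3 h and loaded 1.5 h with 1 μM Fluo4-AM. Compound alone was added in assay buffer, and calcium fluorescence (ex 485/em 525) was recorded for 10 min as agonist readout.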"}, "[26]": {"target": "Metabotropic glutamate receptor 1 (Homo sapiens) (UniProt Q13255)", "test": "Activity at human mGlu1 receptor expressed in HEK293 cells co-expressing Gi/Gq assessed as effect on intracellular calcium level up to 10 uM after 10 mins by Fluo4-AM dye based fluorescence assay", "assay_type": "functional, cell-based", "method_in_brief": "as §7"}, "[27]": {"species_on_record": "Rattus norvegicus", "test": "Activity at kainate glutamate receptor in rat cerebral cortex at 10 uM", "method_in_brief": "as §5"}, "[28]": {"system": "Rattus norvegicus", "test": "Protection against 6-OHDA induced parkinsonian motor deficit in Sprague-Dawley rat assessed as increase in active time at 30 mg/kg, ip after 28 days post surgery", "assay_type": "functional, organism-based", "method_in_brief": "as §6"}}, "note": "Active and inactive are the calls of the source. The calls are words filed in the database; no cut-off is given here."}
{"compound": "O/N=c1\\cc(-c2cc3cccn3cn2)oc2ccc(OCCN3CCOCC3)cc12", "note": "[listing 1 of 2 here]", "values": [{"measurement": "Activity", "setting": "[1]", "value": "Not Active"}, {"measurement": "Kp at 0.5 h", "setting": "[2]", "value": 3.1}, {"measurement": "Ratio", "setting": "[3]", "value": 14.5}, {"measurement": "Tmax", "setting": "[4]", "value": 20, "unit": "min"}, {"measurement": "AUC(0-inf)", "setting": "[5]", "value": 2240, "unit": "ng·h/mL"}, {"measurement": "Kp", "setting": "[6]", "value": 3.25}, {"measurement": "concentration at 2 h", "setting": "[7]", "value": 535, "unit": "ng/mL"}, {"measurement": "Cmax", "setting": "[8]", "value": 444, "unit": "ng/mL"}, {"measurement": "concentration at 1 h", "setting": "[9]", "value": 12000, "unit": "ng/g"}, {"measurement": "Cmax", "setting": "[10]", "value": 135, "unit": "ng/mL"}, {"measurement": "Drug uptake(free)", "setting": "[11]", "value": 2, "unit": "ng/g"}, {"measurement": "Tmax", "setting": "[12]", "value": 15, "unit": "min"}, {"measurement": "Activity", "setting": "[13]", "value": "Not Active"}, {"measurement": "concentration at 0.5 h", "setting": "[14]", "value": 22800, "unit": "ng/g"}, {"measurement": "half-life", "setting": "[15]", "value": 44, "unit": "min"}, {"measurement": "Cmax", "setting": "[16]", "value": 753, "unit": "ng/mL"}, {"measurement": "half-life", "setting": "[17]", "value": 240, "unit": "min"}, {"measurement": "concentration at 1 h", "setting": "[18]", "value": 3560, "unit": "ng/mL"}]}
{"compound": "O/N=c1\\cc(-c2cc3cccn3cn2)oc2ccc(OCCN3CCOCC3)cc12", "note": "[listing 2 of 2 here]", "values": [{"measurement": "inhibition", "setting": "[19]", "value": "inactive"}, {"measurement": "Activity", "setting": "[20]", "value": "inactive"}, {"measurement": "Activity", "setting": "[21]", "value": "inactive"}, {"measurement": "Activity", "setting": "[22]", "value": "Active"}, {"measurement": "Selectivity ratio", "setting": "[23]", "value": 13}, {"measurement": "inhibition", "setting": "[24]", "value": "inactive"}, {"measurement": "Activity", "setting": "[25]", "value": "inactive"}, {"measurement": "Activity", "setting": "[26]", "value": "inactive"}, {"measurement": "Activity", "setting": "[27]", "value": "inactive"}, {"measurement": "Activity", "setting": "[28]", "value": "Active"}]}
